The source made the active and inactive calls. No rule for the calls is given here.
Assays:
[1] = biological target: T1, Tyrosyl-DNA phosphodiesterase 2 (Homo sapiens, UniProt O95551); assay: Inhibition of recombinant human TDP2 using TY18 (alpha-[32P]-cordycepin-3'-labeled) as substrate after 15 mins by PAGE analysis
T1 sequence (O95551 whole entry): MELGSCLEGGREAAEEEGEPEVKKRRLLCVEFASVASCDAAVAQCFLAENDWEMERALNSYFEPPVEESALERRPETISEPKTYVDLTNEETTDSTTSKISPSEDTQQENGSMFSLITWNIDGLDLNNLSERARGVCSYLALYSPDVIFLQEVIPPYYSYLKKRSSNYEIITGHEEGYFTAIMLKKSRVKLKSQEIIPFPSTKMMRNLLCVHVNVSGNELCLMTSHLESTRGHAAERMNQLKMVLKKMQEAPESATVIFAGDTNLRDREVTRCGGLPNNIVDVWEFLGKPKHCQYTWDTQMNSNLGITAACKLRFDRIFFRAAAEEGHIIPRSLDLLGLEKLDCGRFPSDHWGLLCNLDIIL
Outline: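 32P-cordycepin-3'-labeled TY18 substrate at 1 nM with 25 pM recombinant human TDP2, 15 min at room temperature. Buffer: 50 mM Tris-HCl pH 7.5, 80 mM KCl, 5 mM MgCl2, 0.1 mM EDTA, 1 mM DTT, 40 μg/mL BSA, 0.01% Tween 20. Six or eight three-fold dilutions up to 111 μM. Gel densitometry; IC50 is mean ± SD of ≥3 independent experiments. Positive control: SV-163.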

[2] = biological target: Tyrosyl-DNA phosphodiesterase 1 (Homo sapiens, UniProt Q9NUW8); assay: Inhibition of recombinant TDP1 (unknown origin) at 111 uM using 5'-[32P]-labeled N14Y as substrate after 15 mins by PAGE analysis
Chain of Tyrosyl-DNA phosphodiesterase 1 (Q9NUW8 whole entry): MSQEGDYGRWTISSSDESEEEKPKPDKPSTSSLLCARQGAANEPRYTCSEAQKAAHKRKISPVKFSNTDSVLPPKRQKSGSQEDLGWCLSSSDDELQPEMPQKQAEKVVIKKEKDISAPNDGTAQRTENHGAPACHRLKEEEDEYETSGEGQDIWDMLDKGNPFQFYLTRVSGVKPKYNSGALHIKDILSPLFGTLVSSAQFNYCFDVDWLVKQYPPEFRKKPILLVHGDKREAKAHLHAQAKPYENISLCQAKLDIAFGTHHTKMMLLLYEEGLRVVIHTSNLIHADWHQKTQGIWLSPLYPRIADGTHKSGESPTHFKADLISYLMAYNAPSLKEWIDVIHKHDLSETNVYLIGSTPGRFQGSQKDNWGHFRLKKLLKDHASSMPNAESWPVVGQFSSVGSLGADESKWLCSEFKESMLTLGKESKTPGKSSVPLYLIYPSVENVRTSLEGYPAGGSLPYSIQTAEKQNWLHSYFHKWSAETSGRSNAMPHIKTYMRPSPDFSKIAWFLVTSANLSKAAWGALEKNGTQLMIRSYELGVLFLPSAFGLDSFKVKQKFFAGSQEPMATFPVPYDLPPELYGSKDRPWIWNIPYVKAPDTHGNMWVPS
Outline: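 5'-32P-labeled N14Y (3'-phosphotyrosyl single-stranded oligo) at 1 nM with 10 pM recombinant TDP1, 15 min at room temperature. Three-fold dilutions up to 111 μM. Gels scanned and quantified by densitometry. Positive control: AM-8-3.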

[3] = biological target: T1, Tyrosyl-DNA phosphodiesterase 2; assay: Inhibition of human TDP2 expressed in TDP2 deficient chicken DT40 whole cell extracts using TY19 DNA as substrate after 15 mins by PAGE analysis
Outline: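 Extract from 1×10^7 TDP2-knockout DT40 cells complemented with human TDP2, lysed 15 min on ice, spun at 12000 g for 10 min, stored at -80 °C. TY19 substrate at 1 nM with 5 μg/mL extract, ±inhibitor, 15 min at room temperature in LMP2 buffer. Gel densitometry. IC50 is mean ± SD of ≥3 independent experiments.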

Row | inhibition [2] | IC50 [3] [µM] | SMILES | IC50 [1] [µM]
1 | inactive | – | Cc1oc2c(c1C(=O)Oc1ccc(OCCCN3CCOCC3)cc1)C(=O)c1ncccc1C2=O | 51
2 | inactive | 17 | COC(=O)[C@H](Cc1ccc(OC(=O)c2c(C)oc3c2C(=O)c2ncccc2C3=O)cc1)NC(C)=O | 23
3 | inactive | 72 | Cc1oc2c(c1C(=O)OCCc1cn(CCCO)nn1)C(=O)c1ncccc1C2=O | 66
4 | inactive | – | CCOC(=O)c1n[nH]c2c1C(=O)c1cccnc1C2=O | > 111
5 | inactive | – | Cc1oc2c(c1C(=O)Oc1ccc(C(=O)c3ccccc3)cc1)C(=O)c1ncccc1C2=O | > 111
6 | inactive | 13 | Cc1oc2c(c1C(=O)Oc1ccc(C#N)cc1)C(=O)c1ncccc1C2=O | 15
7 | inactive | 37 | Cc1oc2c(c1C(=O)OCC(=O)O)C(=O)c1ncccc1C2=O | 51
8 | inactive | 39 | Cc1oc2c(c1C(=O)Oc1ccccc1O)C(=O)c1cccnc1C2=O | 29
9 | inactive | – | Cc1oc2c(c1C(=O)Oc1ccccc1NC(=O)OC(C)(C)C)C(=O)c1ncccc1C2=O | 36
10 | inactive | 12 | Cc1oc2c(c1C(=O)Oc1cccc(N)c1)C(=O)c1ncccc1C2=O | 16
11 | inactive | – | Cc1oc2c(c1C(=O)Oc1cccc(NC(=O)OC(C)(C)C)c1)C(=O)c1ncccc1C2=O | 31
12 | inactive | – | Cc1cnc2c(c1)C(=O)c1occ(C)c1C2=O | > 111
13 | inactive | 10 | Cc1oc2c(c1C(=O)Oc1cccc(C#N)c1)C(=O)c1ncccc1C2=O | 12
14 | inactive | 7.5 | Cc1oc2c(c1C(=O)Oc1ccc(Cl)cc1)C(=O)c1ncccc1C2=O | 11
15 | inactive | – | CCOC(=O)c1c(C)[nH]c2c1C(=O)c1cccnc1C2=O | > 111
16 | inactive | 24 | Cc1oc2c(c1C(=O)OCCC[n+]1ccccc1)C(=O)c1ncccc1C2=O | 32
17 | inactive | > 111 | Cc1oc2c(c1C(=O)Oc1ccc3c(c1)OCO3)C(=O)c1ncccc1C2=O | > 111
18 | inactive | 38 | Cc1oc2c(c1C(=O)OCCC[n+]1ccc(N(C)C)cc1)C(=O)c1ncccc1C2=O | 43
19 | inactive | – | CCOC(=O)c1n[nH]c2c1C(=O)c1ncccc1C2=O | > 111
20 | inactive | 13 | Cc1oc2c(c1C(=O)OCCC#N)C(=O)c1ncccc1C2=O | 14
21 | inactive | > 111 | Cc1oc2c(c1C(=O)Oc1ccccc1C#N)C(=O)c1ncccc1C2=O | > 111
22 | inactive | 13 | Cc1oc2c(c1C(=O)OCCOCCO)C(=O)c1ncccc1C2=O | 22
23 | inactive | – | Cc1oc2c(c1-c1nc3ccccc3o1)C(=O)c1ncccc1C2=O | > 111
24 | inactive | 14 | Cc1oc2c(c1C(=O)Oc1ccccc1Cl)C(=O)c1ncccc1C2=O | 10
25 | inactive | 19 | Cc1oc2c(c1C(=O)OCCCCCO)C(=O)c1ncccc1C2=O | 45
26 | inactive | 7.7 | Cc1oc2c(c1C(=O)Oc1cccnc1)C(=O)c1ncccc1C2=O | 8.8
27 | inactive | – | CCNC(=O)c1c(C)oc2c1C(=O)c1cccnc1C2=O | > 111
28 | inactive | – | Cc1oc2c(c1C(=O)Oc1ccc(NC(=O)OC(C)(C)C)cc1)C(=O)c1ncccc1C2=O | 88
29 | inactive | 8.3 | Cc1oc2c(c1C(=O)Oc1cccc(-c3cn(CCCO)nn3)c1)C(=O)c1ncccc1C2=O | 8.1
30 | inactive | – | Cc1oc2c(c1C(=O)Nc1cccc(Cl)c1)C(=O)c1cccnc1C2=O | > 111

Row | SMILES | inhibition [2] | IC50 [3] [µM] | IC50 [1] [µM]
31 | Cc1oc2c(c1C(=O)OCCCCO)C(=O)c1ncccc1C2=O | inactive | 12 | 26
32 | Cc1oc2c(c1C(=O)Oc1ccc3ccccc3c1)C(=O)c1ncccc1C2=O | inactive | – | > 111
33 | CC(=O)c1c(C)oc2c1C(=O)c1cccnc1C2=O | inactive | – | > 111
34 | C=CC(=O)Nc1cccc(OC(=O)c2c(C)oc3c2C(=O)c2ncccc2C3=O)c1 | inactive | – | 71
35 | COP(=O)(OC)c1c(C)oc2c1C(=O)c1cccnc1C2=O | inactive | – | 99
36 | CC(=O)N1CCN(c2ccc(OC(=O)c3c(C)oc4c3C(=O)c3ncccc3C4=O)cc2)CC1 | inactive | 34 | 37
37 | Cc1oc2c(c1C(=O)OCCc1ccccc1)C(=O)c1ncccc1C2=O | inactive | 24 | 53
38 | C=CC(=O)Nc1ccc(OC(=O)c2c(C)oc3c2C(=O)c2ncccc2C3=O)cc1 | inactive | – | 68
39 | Cc1oc2c(c1C(=O)Oc1ccc(Br)cc1)C(=O)c1ncccc1C2=O | inactive | 12 | 35
40 | Cc1oc2c(c1C(=O)Oc1cccc(Cl)c1)C(=O)c1ncccc1C2=O | inactive | 11 | 14
41 | Cc1oc2c(c1C(=O)OC[C@H](O)CO)C(=O)c1ncccc1C2=O | inactive | 15 | 50
42 | CCOC(=O)c1c2c(n(C)c1C)C(=O)c1ncccc1C2=O | inactive | – | > 111
43 | CCOC(=O)c1c(C)oc2c1C(=O)c1cccnc1C2=O | inactive | 54 | 43
44 | Cc1oc2c(c1C(=O)Nc1ccccc1)C(=O)c1ncccc1C2=O | inactive | – | > 111
45 | Cc1oc2c(c1C(=O)Oc1cccc(-c3cn(CCC(=O)O)nn3)c1)C(=O)c1ncccc1C2=O [listing 1 of 3 here] | inactive | – | –
46 | CCNC(=O)c1c(C)oc2c1C(=O)c1ncccc1C2=O | inactive | – | > 111

Row | SMILES | inhibition [2] | IC50 [3] [µM] | IC50 [1] [µM]
47 | Cc1oc2c(c1C(=O)Oc1cccc(-c3cn(CCC(=O)O)nn3)c1)C(=O)c1ncccc1C2=O [listing 2 of 3 here] | – | 13 | 22
48 | COc1ccc(NC(=O)c2c(C)oc3c2C(=O)c2ncccc2C3=O)cc1 | inactive | – | > 111
49 | COP(=O)(OC)c1c(C)oc2c1C(=O)c1ncccc1C2=O | inactive | – | > 111
50 | Cc1oc2c(c1C(=O)Nc1cccc(Cl)c1)C(=O)c1ncccc1C2=O | inactive | – | > 111
51 | Cc1oc2c(c1C(=O)Oc1ccc(N)cc1)C(=O)c1ncccc1C2=O | inactive | – | 19
52 | COP(=O)(CCOC(=O)c1c(C)oc2c1C(=O)c1ncccc1C2=O)OC | inactive | 17 | 9
53 | COC(=O)c1c(C)oc2c1C(=O)c1ncccc1C2=O | inactive | 12 | 26
54 | Cc1oc2c(c1C(=O)OCCc1cn(CCC(=O)O)nn1)C(=O)c1ncccc1C2=O | inactive | 16 | 20
55 | Cc1oc2c(c1C(=O)Oc1cccc(-c3cn(CCC(=O)O)nn3)c1)C(=O)c1ncccc1C2=O [listing 3 of 3 here] | – | 28 | 50
56 | CC(=O)c1c(C)oc2c1C(=O)c1ncccc1C2=O | inactive | 36 | 35
57 | Cc1oc2c(c1C(=O)OCC(O)CO)C(=O)c1ncccc1C2=O (stereo not drawn) | inactive | 11 | 20
58 | COP(=O)(OC)Oc1ccc(OC(=O)c2c(C)oc3c2C(=O)c2ncccc2C3=O)cc1 | inactive | – | 31
59 | Cc1oc2c(c1C(=O)Oc1ccc(S(C)(=O)=O)cc1)C(=O)c1ncccc1C2=O | inactive | 16 | 14
60 | C#Cc1cccc(OC(=O)c2c(C)oc3c2C(=O)c2ncccc2C3=O)c1 | inactive | 13 | 43
61 | Cc1oc2c(c1C(=O)Nc1ccccc1O)C(=O)c1ncccc1C2=O | inactive | – | > 111
